Test results from PubChem BioAssay AID624068 (Broad Institute, 2012).
Records with an inconclusive call do not appear.

Tested on: S. cerevisiae W303 JC-1 mitochondrial potential, flow cytometry
Assay: JC-1 mitochondrial potential loss in yeast – flow cytometry, single point, dry powder, mechanism study for C. glabrata antifungal project (AID 624068)
Conditions: at 1 µM; active compounds read high
Outline: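 Assay system: S. cerevisiae W303-1a yeast | Input: Starting culture density OD600 0.1 | Buffer or medium: Glucose SD-CSM medium | Probe or stimulus: JC-1 membrane potential dye, 1 µg/mL final | Timing: 90 min pre-growth at 30 °C, 4 h compound exposure | Technique: JC-1 flow cytometry, 488 nm excitation | Control set: Antimycin A 10 µM plus negative controls for calibration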

Structure (SMILES): CCOC(=O)N1C(=O)C2(CCCCC2)N(c2ccc(C)cc2)C1=S
- mitochondrial depolarization score: 27.8
